From PMC4544744 (Nature chemical biology, 2015)
“And” between values parts separate entries of the source, which are not always exact repeats. Identical values can stand only once.

What was measured:
[1] = molecular target: T1, Dcs1p WT (H268N) (Saccharomyces cerevisiae, UniProt Q06151, H268N); assay: Methyl NMR spectra, formation of asymmetric conformation; design: species or system S. cerevisiae
[2] = molecular target: Dcs1p WT (H268N), full length (Saccharomyces cerevisiae, UniProt Q06151, H268N); assay: ITC; assay type: binding, S. cerevisiae
How it was run: (§1)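 Recombinant yeast Dcs1p carrying H268N, full length or C-terminal domain, purified by Ni-NTA, TEV cleavage and size exclusion. ITC at 25°C: m7GpppG or m7GMP injected into 0.5 mM enzyme solution.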

[3] = tested on: WT Dcs1p; assay: 31P NMR degradation; assay type: biochemical, S. cerevisiae
How it was run: (§2)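 Recombinant S. cerevisiae Dcs1p, expressed in E. coli BL21(DE3) codon plus and purified by Ni-NTA, TEV tag cleavage and size exclusion into 25 mM Hepes pH 8.0, 25 mM NaCl made in 100% D2O. 0.5 mM m7GpppG mixed with 50 nM enzyme at 27°C. Successive 31P spectra recorded over several hours, following substrate conversion to m7GMP and GDP.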

[4] = tested on: DcpS; details: cited from earlier work
[5] = molecular target: T1, Dcs1p WT (H268N); assay: NMR titration; design: species or system S. cerevisiae; details: Kd open site (second binding event), determined using NMR
How it was run: (§3)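 Deuterated, Ile/Met methyl-labelled Dcs1p (H268N), 0.25 mM dimer in D2O buffer pH 8.0 at 27°C. Methyl-TROSY spectra recorded during stepwise m7GpppG addition, up to 20 molar equivalents (5 mM). Peak positions and intensities from all titration points fitted simultaneously to a sequential two-site binding model. Kd given as mean ± s.d. from Monte Carlo simulations varying data within their errors.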

[6] = tested on: Dcs1p K126A; assay: 31P NMR degradation; assay type: biochemical, S. cerevisiae; details: high substrate excess
[7] = molecular target: T2, Dcs1p K126A (H268N) (Saccharomyces cerevisiae, UniProt Q06151, H268N/K126A); assay: ITC; assay type: binding, S. cerevisiae
How it was run: as §1

[8] = tested on: Dcs1p Y94A; assay: 31P NMR degradation; assay type: biochemical, S. cerevisiae; details: Y94A enzyme; 31P NMR time series, 14 h
How it was run: as §2

[9] = molecular target: T1, Dcs1p WT (H268N); assay: Longitudinal exchange NMR, domain flipping motions; design: species or system S. cerevisiae
How it was run: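 Methyl-TROSY longitudinal exchange spectra recorded with m7GpppG at 1:1, 1:2.5, 1:5 and 1:20 molar ratios. Mixing times 3–1000 ms. Rates fitted from auto- and cross-peak intensities versus mixing time.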

[10] = tested on: Dcs1p K126A; assay: Longitudinal exchange NMR, domain flipping motions; design: species or system S. cerevisiae
[11] = molecular target: T2, Dcs1p K126A (H268N); assay: NMR titration; design: species or system S. cerevisiae; details: Kd open site (second binding event), determined using NMR
How it was run: as §3

Chain of Dcs1p WT (H268N), full length (Q06151 whole entry H268N, the tested form may be a part): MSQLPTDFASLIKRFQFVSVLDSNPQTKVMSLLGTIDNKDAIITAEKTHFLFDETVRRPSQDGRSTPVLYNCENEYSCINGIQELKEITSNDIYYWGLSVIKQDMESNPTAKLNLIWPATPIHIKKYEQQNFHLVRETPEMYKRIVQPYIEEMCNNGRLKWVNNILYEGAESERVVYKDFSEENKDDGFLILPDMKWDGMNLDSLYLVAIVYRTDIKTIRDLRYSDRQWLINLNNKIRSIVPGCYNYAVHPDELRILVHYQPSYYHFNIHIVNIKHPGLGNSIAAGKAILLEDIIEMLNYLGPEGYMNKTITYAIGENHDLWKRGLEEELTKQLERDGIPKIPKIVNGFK
T1 sequence (Q06151 whole entry H268N): as the sequence (Q06151 whole entry H268N, the tested form may be a part) above
T2 sequence (Q06151 whole entry K126A/H268N): as the sequence (Q06151 whole entry H268N, the tested form may be a part) above, with K126A counted along it

SMILES: C[n+]1cn([C@@H]2O[C@H](COP(=O)([O-])O)[C@@H](O)[C@H]2O)c2nc(N)[nH]c(=O)c21 [m7GMP, m^7G monophosphate]
- formation of asymmetric conformation [1]: preserves the asymmetric form of the complex
- Kd ([2]; Kd (single-step binding, closed binding site), ITC, DcpS H268N): 1100 ± 600 nM
- factor weaker interaction with closed binding site than the substrate ([2]; product vs substrate): 4
- interaction with the second, open binding site ([2]; using ITC and NMR): not able to detect an interaction

SMILES: Nc1nc2c(ncn2[C@@H]2O[C@H](COP(=O)(O)OP(=O)(O)OP(=O)(O)OC[C@H]3O[C@@H](n4cnc5c(=O)[nH]c(N)nc54)[C@H](O)[C@@H]3O)[C@@H](O)[C@H]2O)c(=O)[nH]1 [GpppG]
- enzymatic turnover / hydrolysis ([3]; WT enzyme, 31P NMR time series, 14 h): did not detect enzymatic turnover
- formation of asymmetric conformation [1]: observed no resonances corresponding to the asymmetric conformation

SMILES: C[n+]1cn([C@@H]2O[C@H](COP(=O)(O)OP(=O)(O)O)[C@@H](O)[C@H]2O)c2nc(N)[nH]c(=O)c21 [m^7GDP, 7-methylguanosine diphosphate]
- hydrolysis [4]: not hydrolysed efficiently

SMILES: C[n+]1cn([C@@H]2O[C@H](COP(=O)([O-])OP(=O)(O)OP(=O)(O)OC[C@H]3O[C@@H](n4cnc5c(=O)[nH]c(N)nc54)[C@H](O)[C@@H]3O)[C@@H](O)[C@H]2O)c2nc(N)[nH]c(=O)c21 [m7GpppG]
- Kd [5]: 105 µM
- Turnover rate (kcat) [6]: 0.48 s^−1 under high substrate excess
- Kd [7]: 240 nM
- enzymatic turnover / hydrolysis [8]: did not detect enzymatic turnover
- Turnover rate (kcat) ([3]; high substrate excess, 0.5 mM substrate, 50 nM enzyme, 27°C): 0.27 s^−1 under high substrate excess
- domain flipping (exchange) rate ([9]; 20-fold excess of substrate over dimeric enzyme, inactive H268N): 35.4 (± 4.8) s^−1 and 35.4 s^−1
- Flipping rate ([9]; low substrate excess): 8 Hz
- Flipping rate ([10]; K126A (H268N), under high and low substrate excess): < 1 Hz under high and low substrate excess
- domain flipping rate ([10]; K126A, substrate excess, based on detection limit of the experiment): less than 1 s^−1
- Kd [11]: 196 µM
